Measured values published in PubChem BioAssay AID1019 (Sanford-Burnham Center for Chemical Genomics, 2008).
Among all 190,000 compounds or so, fewer than 10 were called active.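 The calls were made as follows: active = over 50% inhibition of intestinal alkaline phosphatase at 20 µM in the single-dose screen; inactive = the rest.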 Only a sample is shown.

Tested on: alkaline phosphatase, intestinal [Bos taurus]
Assay: bovine intestinal alkaline phosphatase inhibitors, primary screen, selectivity assay for TNAP inhibitor project, biochemical, bovine IAP, CDP-star luminescence (AID 1019)
Conditions: purified bovine IAP, 30 min, at 20 µM, active compounds read high
Procedure, shortened: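 Incubation: 30 min reaction at room temperature / Material: purified bovine intestinal alkaline phosphatase (IAP) enzyme / Input: enzyme at 1/65,000,000 dilution / Dosing: 20 µM single dose / Signal: CDP-star luminescence signal / Reagent: CDP-star chemiluminescent phosphatase substrate, 30 µM final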

| SMILES | inhibition |
| --- | --- |
| COc1ccc(/C=C(\C#N)C(=O)ONC2=NCCCCC2)cc1 | -2% (inactive) |
| Cc1ncoc1C(=O)N1CCCC(C(=O)c2ccc3c4c(cccc24)CC3)C1 (stereo not given) | 8.3% (inactive) |
| COC(=O)c1nc(NC(=O)c2ccc(F)cc2)n[nH]1 | 8.8% (inactive) |
| CC1(C)CC(=O)c2cnc3nc4ccccc4n3c2C1 | 7.1% (inactive) |
| CCOc1c(CNCc2ccc(C(=O)O)cc2)cccc1OC | -5.7% (inactive) |
| Cc1cc(C(C)(C)C)cc(S(=O)(=O)Nc2ccc(C(=O)O)cc2)c1C | -15.7% (inactive) |
| Cc1c(NC(=O)CSc2nnnn2-c2ccc(C(=O)O)cc2)c(=O)n(-c2ccccc2)n1C | 6% (inactive) |
| CC(C)(C)c1cnnn1-c1ccc([N+](=O)[O-])cc1 | 3.1% (inactive) |
| CCCCCCCCCOC1OC(CO)C(O)C(O)C1NC(C)=O (stereo not given) | -0.5% (inactive) |
| COc1ccc(CCNC(=O)CN(c2ccccc2)S(C)(=O)=O)cc1 | -4% (inactive) |
| CCCc1nc2c([nH]1)C(c1cccnc1)C(C#N)=C(N)O2 (stereo not given) | 8.5% (inactive) |
| CC(OC(=O)CCc1nc(=O)c2ccccc2n1C)C(=O)NCc1ccc2c(c1)OCO2 (stereo not given) | -9.4% (inactive) |
| O=c1[nH]c(=S)[nH]c2[nH]c(=S)[nH]c12 | 18.7% (inactive) |
| CC(C)N(Cc1nc(-c2ccc3c(c2)OCO3)no1)CC1CCC(=O)N1 (stereo not given) | 2.1% (inactive) |
| O=C(NC1CC1)c1ccc(-c2ccccc2)cc1 | -4.4% (inactive) |
| O=C(O)CSCC(=O)Nc1ccc(C(F)(F)F)cc1 | 3.8% (inactive) |
| COc1cc(OC)cc(C(=O)NCC(=O)OCc2csc(-c3ccccc3)n2)c1 | 1.4% (inactive) |
| CNc1nccc(-c2ccc(Cl)cc2)c1C#N | -1.9% (inactive) |
| O=C(c1ccc(C(F)(F)F)cc1)C1CCCN(C(=O)c2csnn2)C1 (stereo not given) | 9.5% (inactive) |
| CN1C(=O)/C(=C/c2ccco2)SC1=Nc1cccc(C(=O)O)c1 | -5.3% (inactive) |
| COC(=O)CCC(=O)N1CCCC(CO)(Cc2ccccc2)C1 (stereo not given) | 6.2% (inactive) |
| CCN(CC)CCN(C(=O)c1cccc([N+](=O)[O-])c1)c1nc2ccc(OC)cc2s1 | 4.9% (inactive) |
| O=C(Nc1ccc([N+](=O)[O-])cc1)C1(c2ccccc2)CCOCC1 | 9.9% (inactive) |

| SMILES | inhibition |
| --- | --- |
| Cc1noc(C)c1COc1cccc(C(=O)Nc2cccnc2)c1 | -7.5% (inactive) |
| CC(C)CCNC(=O)c1cccnc1Sc1ccccc1 | -6.1% (inactive) |
| Brc1ccc(C2CC(c3ccccc3)=Nc3ccccc3N2)cc1 (stereo not given) | 7.5% (inactive) |
| Cc1ccc(C)c(Cn2nnc3c(=O)[nH]c(C(=O)Nc4ccc(F)cc4)nc32)c1 | 2.7% (inactive) |
| COc1ccccc1CN(C)C(=O)C1(c2ccc(Cl)cc2)CC1 | 11.2% (inactive) |
| COCCNC(=S)Nc1cc(S(=O)(=O)N2CCOCC2)ccc1N1CCCCC1 | -0.2% (inactive) |
| COc1ccc(S(=O)(=O)N2CCN(C(=O)c3cc(C)oc3C)CC2)cc1 | 4.3% (inactive) |
| Cc1ccc(NC(=O)c2oc3ccccc3c2C)c([N+](=O)[O-])c1 | 21.2% (inactive) |
| Clc1ccc(-c2cc(C3CCNCC3)[nH]n2)c(Cl)c1 | 1% (inactive) |
| COc1cccc(NC(=O)C(Sc2nnnn2C)c2ccccc2)c1 (stereo not given) | -2.3% (inactive) |
| CCC1SC(CC)C(=O)N(CC(=O)NC2CCCCC2)C1=O (stereo not given) | 11.7% (inactive) |
| O=C(CCc1[nH]c2ccccc2c1Sc1ccccc1)N(CCO)CCO | 14.8% (inactive) |
| Cc1ccc(S(=O)(=O)N(Cc2ccc(Cl)cc2)c2ccccc2C(=O)NCc2cccnc2)cc1 | 15.3% (inactive) |
| O=C(C/C(=N\NC(=O)c1ccccc1Br)C(F)(F)F)c1cccs1 | 5.9% (inactive) |
| Cc1ccc(C(=O)N2CCN(S(=O)(=O)N3CCOCC3)CC2)cc1 | 9% (inactive) |
| CCc1cccc(C)c1NC(=O)COC(=O)Cc1ccsc1 | -0.9% (inactive) |
| O=C(CSc1nncs1)NC1CCCc2ccccc21 (stereo not given) | -2.1% (inactive) |
| Cc1ccc2nc(C)cc(N/N=C/c3ccc(F)cc3)c2c1 | 0.2% (inactive) |
| O=C(COC(=O)Cn1cnc2ccccc2c1=O)NCC12CC3CC(CC(C3)C1)C2 | 12.5% (inactive) |
| O=C1CCC(CCC(=O)N2CCCC(C(=O)c3ccc(Cl)cc3)C2)=NN1 (stereo not given) | -3% (inactive) |
| CCC(C)CN1CCC(CO)(Cc2ccccc2Cl)CC1 (stereo not given) | -18.6% (inactive) |
| COc1ccc(N2C(=O)C(Cc3ccccc3)NC2=S)cc1 (stereo not given) | -2.9% (inactive) |
| COc1ccc(-n2cnnc2SCC(=O)Nc2cccc([N+](=O)[O-])c2)cc1 | 8.1% (inactive) |

| SMILES | inhibition |
| --- | --- |
| Cc1nc2scc(-c3cccs3)c2c(=O)n1N | -37.2% (inactive) |
| CCN(CC(=O)Nc1ccc(Cl)c(S(=O)(=O)N(C)C)c1)Cc1nc2ccccc2c(=O)[nH]1 | -108% (inactive) |
| COc1cc(C(=O)Nc2cc(C(F)(F)F)ccc2-n2cncn2)cc(OC)c1OC | -1.7% (inactive) |
| NS(=O)(=O)c1ccc(CCNC(=O)c2ccc(Cl)cc2[N+](=O)[O-])cc1 | -14.5% (inactive) |
| Cc1nc2ccccn2c1C(=O)NN=C1CCN(C)CC1 | -6.8% (inactive) |
| CC(=O)NNC1=Nc2ccccc2N(C)C(C)C1 (stereo not given) | 26.5% (inactive) |
| Clc1ccc(N/N=C/c2cccs2)nn1 | -1.4% (inactive) |
| Cc1cccc(CSc2ccc(-c3cccs3)nn2)c1 | 14.5% (inactive) |
| COC(=O)c1c(NC(=O)c2c(Cl)cnn2C)sc(C)c1C | 0.9% (inactive) |
| O=C(NCc1cccs1)c1cc(-c2ccccn2)nc2ccc(Br)cc12 | -9.8% (inactive) |
| CC1CCN(C(=O)c2ccc(S(=O)(=O)Cc3cc(F)ccc3F)c([N+](=O)[O-])c2)CC1 | 18.6% (inactive) |
| COc1ccc(CCN=C2SCC(=O)N2Cc2ccccc2)cc1OC | 3.1% (inactive) |
| COc1ccc(C(=O)NNC(=O)c2cc(C)[nH]n2)cc1 | -38.6% (inactive) |
| CCN(CC)CCN(C(=O)c1ccc(N2C(=O)CCC2=O)cc1)c1nc2cc3c(cc2s1)OCO3 | -11.6% (inactive) |
| CC(=O)Nc1ccc(C(=O)OCC(=O)Nc2ccc([N+](=O)[O-])cc2C(F)(F)F)cc1 | 34.7% (inactive) |
| Cn1cc(CN2CCCCC2c2ccccn2)c(-c2ccc3c(c2)OCCO3)n1 (stereo not given) | 6.3% (inactive) |
| COc1ccc(C(=O)Nc2ccc(N3CCC(C)CC3)cc2)cc1Br | -10.7% (inactive) |
| O=C(CSc1ccccc1)Nc1cc(Cl)ccc1Oc1ccccc1 | 6.2% (inactive) |
| N/C(Cc1ccc([N+](=O)[O-])cc1)=N\OC(=O)C1CCCCC1 | -0.5% (inactive) |
| CCCCS(=O)c1snnc1C (stereo not given) | -11.4% (inactive) |
| C[C@@H]1NC(=O)c2cc([N+](=O)[O-])cc(F)c2NCCC[C@@H](C(N)=O)NC(=O)[C@H](CC(N)=O)NC1=O | 38.7% (inactive) |
| CCN(CC)C(=O)Oc1ccc(OC(=O)N(CC)CC)cc1 | -10.3% (inactive) |
| CC(=O)NCC(=O)N(Cc1ccco1)C1(C(=O)NC2CCCC2)CCCCC1 | 3.8% (inactive) |

| SMILES | inhibition |
| --- | --- |
| CCOC(=O)c1c(CN(C)C)n(-c2ccccc2)c2cc(Br)c(O)cc12 | -6.7% (inactive) |
| CC(C)C(=O)Nc1ccc2oc(=O)ccc2c1 | 7% (inactive) |
| CCOC(=O)/C(C#N)=C/c1ccc(N2CCCCC2)cc1 | 11.8% (inactive) |
| CC(C)(c1ccccc1)c1ccc(OCCN)cc1 | 14.7% (inactive) |
| COC(=O)Cc1ccc(NC(=S)NCc2ccco2)cc1 | 4% (inactive) |
| COc1ccc(/C=N/N=C2/C(=O)Nc3ccccc32)cc1O | 5% (inactive) |
| COc1cc(NS(=O)(=O)c2ccc(NC(=O)CN3C(=O)c4ccccc4C3=O)cc2)ncn1 | 3.8% (inactive) |
| CN(C)CCN=c1cc(-c2ccccc2)oc2ccc(Cl)cc12 | -8.9% (inactive) |
| CC(C)(C)NC(=O)c1ccc(Cn2cc(C(F)(F)F)ccc2=O)cc1 | 4.3% (inactive) |
| Oc1ccc(N2CCN(C(=S)NCc3ccccc3)CC2)cc1 | 6.1% (inactive) |
| CCCCN(CC)CCCNC(=O)c1ccc(CSc2nc3ccncc3[nH]2)cc1 | -24% (inactive) |
| O=C(CCc1ccccc1)Nc1nn[nH]n1 | 5.5% (inactive) |
| CC1CCCN(CC(O)COc2ccc3c(c2)OCO3)C1 (stereo not given) | 3.1% (inactive) |
| Cc1ccccc1C1CC(c2cccs2)=NN1S(C)(=O)=O (stereo not given) | 18.1% (inactive) |
| CCN(c1ccccc1)S(=O)(=O)c1ccc2[nH]c(=O)[nH]c2c1 | 3.4% (inactive) |
| O=S(=O)(NCCc1ccc(F)cc1)c1cccc2cccnc12 | 10.8% (inactive) |
| COc1cc(/C=C/C(=O)OCC(=O)N2CCOCC2)ccc1OCC#N | -7.3% (inactive) |
| O=C(Cn1cnc2ccccc21)N/N=C/c1ccco1 | -22.7% (inactive) |
| CC1CC(C)CN(CCC(=O)Nc2ccc3c(c2)CCC3)C1 (stereo not given) | -14.7% (inactive) |
| O=C(COC(=O)/C=C/c1ccc(S(=O)(=O)N2CCCCCC2)cc1)NCc1ccccc1Cl | 14.5% (inactive) |
| CCCNC(=O)NC(=O)COC(=O)CC(NC(N)=O)c1ccc(Cl)cc1 (stereo not given) | 7.6% (inactive) |
| Cc1c(C=O)c2ccccc2n1CC(=O)O | -6.7% (inactive) |
| CCn1nc(C)c(CN2CCN(Cc3ccc(OC)c(C)c3C)C(CCO)C2)c1C (stereo not given) | -4.7% (inactive) |

| SMILES | inhibition |
| --- | --- |
| COc1ccc(C2CC(c3cccs3)Nc3nnnn32)cc1 (stereo not given) | 16.6% (inactive) |
| CCN(CC)C(=O)N(CC)Cc1ccccc1 | -1.7% (inactive) |
| Cc1ccc(Nc2c(F)c(F)c(F)c(F)c2C(=O)O)c(C)c1 | 1.3% (inactive) |
| C=CCN(c1ccc(Cl)cc1)S(=O)(=O)c1cccc(C(=O)OCC(=O)N(C)C)c1 | -6.8% (inactive) |
| Cn1cc(-c2ccccc2)cc(C#N)c1=O | -3.4% (inactive) |
| CC(C)(C)n1ncc2c(=O)n(Cc3ccc(Cl)cc3)cnc21 | -1.6% (inactive) |
| CCCCCCCNc1nc(Cl)nc(NCCO)n1 | -10.7% (inactive) |
| CCOC(=O)C1(Cc2ccccc2C(F)(F)F)CCN(C(=O)c2cc(C)n(C)n2)CC1 | -5.4% (inactive) |
| CCN(CC)CCNc1nc(-c2ccc(OC(F)F)cc2)c(C)s1 | -8.2% (inactive) |
| O=C(Nc1cccc(F)c1)c1coc(=O)c(Br)c1 | 13.2% (inactive) |
| COC(=O)c1ccc(C(=O)OC)c(NC(=S)N2CCN(c3ccc(F)cc3)CC2)c1 | -5.9% (inactive) |
| CC(NC(=O)CCC(=O)N1CCN(S(=O)(=O)c2ccc(Cl)cc2)CC1)c1ccccc1 (stereo not given) | -56.8% (inactive) |
| COc1cc(C(=S)NC2CCCCC2)ccc1O | 5.4% (inactive) |
| CCOc1ccc(NC(=S)NC(=O)/C=C/c2ccc(OC)cc2)c([N+](=O)[O-])c1 | -34% (inactive) |
| C=CCO/N=C/C1=C(O)C(C(=O)OC)C(C)(C)CC1=O (stereo not given) | -21.8% (inactive) |
| CC(NC(=O)CC1SC(N)=NC1=O)c1ccccc1 (stereo not given) | -8.1% (inactive) |
| C/C(=N\NC(=O)c1ccc(CSc2nc(C)cc(C)n2)cc1)C1CCCCC1 | -2.1% (inactive) |
| COc1ccc(OC)c(CNC(=O)c2cc(=O)[nH]c3ccc(S(=O)(=O)N4CCCC4)cc23)c1 | 9.9% (inactive) |
| Cc1cccc(NC(=O)c2nnn(-c3cccc(C(F)(F)F)c3)c2N)c1 | 6.8% (inactive) |
| CCOC(=O)N1CCN(C(=O)C2CCN(Cc3ccc(OC)cc3OC)CC2)CC1 | 3.5% (inactive) |
| O=C(NCCc1ccccc1)C1CCN(S(=O)(=O)c2ccc(Br)s2)CC1 | 2.9% (inactive) |
| CSc1nc2c(c(=O)[nH]1)C(c1cccc(Cl)c1Cl)CC(=O)N2 (stereo not given) | -12.6% (inactive) |
| Cc1ccc(CCC(=O)Nc2ncc(Cc3cc(Cl)ccc3Cl)s2)o1 | 5.3% (inactive) |
